Source: publication PMC3556274 (Bioconjugate chemistry, 2012)
Non-standard residues stand in square brackets, D forms with d. Residues, ends and D or L forms follow the SMILES beside them. *: point of attachment. DTPA = O=C(O)CN(CCN(CC(=O)O)CC(=O)O)CCN(CC(=O)O)CC(=O)*; Orn = NCCC[C@H](N)C(=O)O; 2Furoyl = O=C(c1ccco1)*

Key:
PAR2 [1] = target: T1, PAR2 (Homo sapiens, UniProt P55085); format: binding; conditions: 16HBE14o- cells, against 300 nM 2-f-LIGRLO-dtpa
T1 sequence (P55085 26-397): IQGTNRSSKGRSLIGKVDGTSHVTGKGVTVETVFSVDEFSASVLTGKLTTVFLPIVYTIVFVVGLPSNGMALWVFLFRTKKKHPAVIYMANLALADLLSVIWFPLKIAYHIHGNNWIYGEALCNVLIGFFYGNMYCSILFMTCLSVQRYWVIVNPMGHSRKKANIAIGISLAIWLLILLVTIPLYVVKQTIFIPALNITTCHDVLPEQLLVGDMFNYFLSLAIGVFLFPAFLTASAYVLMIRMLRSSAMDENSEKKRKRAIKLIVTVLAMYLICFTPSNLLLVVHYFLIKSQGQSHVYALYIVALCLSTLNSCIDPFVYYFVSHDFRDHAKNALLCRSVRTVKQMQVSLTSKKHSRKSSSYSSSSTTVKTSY
Outline: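 Live 16HBE14o- cells grown to confluence (37°C, 5% CO2) on BSA/collagen I/fibronectin-coated 96-well plates. Cells were blocked 75 min in 2% BSA in HEPES-buffered HBSS pH 7.4, then given 45 min at 25°C with 300 nM Eu-DTPA-labelled PAR2 agonist plus competitor at 1 nM–600 µM. Three EDTA/Tween/BSA washes followed, then DELFIA enhancement for 40–45 min. Eu TRF read at ex 340/em 615 nm with 400 µs delay. Apparent IC50 from n ≥ 3 per concentration in ≥2 independent plates.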

PAR2 [2] = target: T1, PAR2; assay: xCELLigence Real Time Cell Analyzer; format: cell-based; conditions: 16HBE14o- cells
PAR2 [3] = target: T1, PAR2; assay: MAPK signaling, immunoblot of pERK/tERK; format: cell-based; conditions: 16HBE14o- cells, 5 min exposure, concentration response 1-10 µM
Outline: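 16HBE14o- cells exposed 5 min to test compound at 1–10 µM. ERK1/2 phosphorylation measured by immunoblot as pERK relative to total ERK. Values were compared with matching HBSS control.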

PAR2 [4] = target: T1, PAR2; assay: Ca2+ signaling by digital imaging microscopy in 16HBE14o- cells; format: cell-based; conditions: 5 µM
Outline: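 Human bronchial epithelial 16HBE14o- cells (high PAR2 expression) imaged by digital microscopy for [Ca2+]i changes in individual cells over a 3 min run after agonist addition. Concentration response 0.5–25 µM. Read-out: time course of [Ca2+]i rise and percentage of cells in the field responding within 3 min. Each concentration had 3–9 experiments.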

[5] = tested on: control vector-transfected (kNRK) rat kidney cells; assay: Ca2+ signaling in control vector-transfected kNRK cells; format: cell-based
Outline: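 Kirsten virus-transformed normal rat kidney cells (low PAR2 expression) transfected with control vector were run alongside PAR2-transfected kNRK cells. [Ca2+]i was imaged by digital microscopy as for the bronchial epithelial cells, scoring the percentage of cells responding within the 3 min run. Comparison was to matched control, n ≥ 4.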

Row | Compound | competition for PAR2 binding (in words) (PAR2 [1]) | concentration that stimulated a maximum Cell Index (PAR2 [2]; RTCA) [µM] | agonist properties in the RTCA physiological response assay (PAR2 [2]; acute (10 min) and long-term (4 h) time points) | concentration inducing a significant increase in pERK/tERK compared with control (PAR2 [3]) [µM] | concentration of peak (maximum) pERK/tERK activation (PAR2 [3]) [µM] | time to initial increase in [Ca2+]i (PAR2 [4]) [s] | percentage of cells with Ca2+ signaling ([5]; 2.5 µM) | percentage of cells with Ca2+ signaling ([5]; 5 µM)
1 | 3-indoleacetyl-LIGRL-NH2 [3-ia-LIGRL] | displayed limited binding |  |  |  |  |  |  | 
2 | CC[C@H](C)[C@H](NC(=O)[C@H](CC(C)C)NC(=O)c1ccco1)C(=O)NCC(=O)N[C@@H](CCCNC(=N)N)C(=O)N[C@@H](CC(C)C)C(=O)N[C@@H](CCCNC(=O)CN(CCN(CCN(CC(=O)O)CC(=O)O)CC(=O)O)CC(=O)O)C(N)=O [2-f-LIGRLO-dtpa, 2-furoyl-LIGRLO-(diethylenetriaminepentaacetic acid)-NH2] (2Furoyl-LIGRL[Orn](DTPA)-NH2) |  | 2.5 | full agonist properties | 2.5 | 10 | ≤ 30 | 0.42% ± 0.42 | 2.98% ± 0.09
